# Results of several laboratories.
# Lines come from different studies, so protocols differ.
SMILES,organism,assay,test system,setting,measurement,value
COc1ccc(C=NNC(=O)CSc2nc3c(C)cccc3c(=O)n2-c2ccccc2)cc1OS(C)(=O)=O,Pseudomonas aeruginosa,"microbial growth, well diffusion",,20 µg/mL,inhibition zone,2 mm
Cc1ccc2[nH]nc(-c3nnc(Nc4ccc(F)cc4Cl)s3)c2c1,Pseudomonas aeruginosa,microbial growth,ATCC27853,,MIC,96.1 µg/mL
CN[C@H](CC(C)C)C(=O)N[C@H]1C(=O)N[C@@H](CC(N)=O)C(=O)N[C@H]2C(=O)N[C@H]3C(=O)N[C@H](C(=O)N[C@H](C(=O)O)c4cc(O)cc(O)c4-c4cc3ccc4O)[C@H](O)c3ccc(c(Cl)c3)Oc3cc2cc(c3O[C@@H]2O[C@H](CO)[C@@H](O)[C@H](O)[C@H]2O[C@H]2C[C@](C)(N)[C@H](O)[C@H](C)O2)Oc2ccc(cc2Cl)[C@H]1O,Kocuria,"microbial growth, broth dilution",,,MIC,0.67 µM
CCCS(=O)(=O)Oc1ccc(C=NNC(=O)CSc2nc3c(C)cccc3c(=O)n2-c2ccccc2)cc1OC,Pseudomonas aeruginosa,"microbial growth, well diffusion",,20 µg/mL,inhibition zone,2 mm
CC1(C)S[C@@H]2[C@H](NC(=O)[C@H](N)c3ccccc3)C(=O)N2[C@H]1C(=O)O,Kocuria,"microbial growth, broth dilution",,,MIC,1.34 µM
CO[C@H]1/C=C/O[C@@]2(C)Oc3c(C)c(O)c4c(c3C2=O)C2=NC3(CCN(CC(C)C)CC3)NC2=C(NC(=O)/C(C)=C\C=C\[C@H](C)[C@H](O)[C@@H](C)[C@@H](O)[C@@H](C)[C@H](OC(C)=O)[C@@H]1C)C4=O,Mycobacteroides abscessus,"microbial growth, agar dilution",ATCC19977,,MIC,11.2 µM
CC(=O)c1sc(N/N=C/c2c(-c3ccccc3)nc3ncccn23)nc1C,Pseudomonas aeruginosa,"microbial growth, well diffusion",ATCC27853,100 µg/mL,inhibition zone,14 mm
CNC(C)C1CCC(N)C(OC2C(N)CC(N)C(OC3OCC(C)(O)C(NC)C3O)C2O)O1 (stereo not shown),Pseudomonas aeruginosa,"microbial killing, broth dilution",ATCC27853,24 h,MBC,8000 µM
O=C(O)c1cn(C2CC2)c2cc(N3CCNCC3)c(F)cc2c1=O,Pseudomonas aeruginosa,"microbial growth, broth dilution",,,MIC90,1.56 µM
CCOC(=O)/C=C1/SC(N/N=C/c2c(-c3ccc(F)cc3)nc3ncccn23)=NC1=O,Pseudomonas aeruginosa,"microbial growth, well diffusion",ATCC27853,100 µg/mL,inhibition zone,11 mm
